From PubChem
TPT1 inhibitor – blocks Candida albicans tRNA 2'-phosphotransferase; hit rate 0.81% among 300,000; AID 1962; inhibition, % at 5 µM; recombinant caTPT1, FP RNA substrate dephosphorylation;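 active means inhibition above the mean of all tested compounds plus 3 SD, set per screening campaign, cut at about 24% in these data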;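 further: plate controls were DMSO alone for no effect and ferristatin control at 100 nM for full effect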
CSN inh – blocks human CSN-mediated cullin deneddylation; hit rate 0.38% among 360,000; AID 651999; inhibition, % at 12.5 µM; Purified CSN, SCF-Nedd8-OG deneddylation, fluorescence polarization; Q92905;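 active means pattern-corrected inhibition above about 35%, with an unprinted fluorescence ratio check between 0.5 and 1.5, limit read from the data, passing the limit was not always enough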;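 further: 0% = enzyme with substrate and 100% = substrate without enzyme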
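Test system: Human Csn5 produced in HEK293T cells | Compound: 12.5 µM single point | Times: 90 min, room temperature | Signal: Fluorescence polarization readout | Read-out basis: % inhibition of substrate cleavage by Csn5 | Controls: no-enzyme wells high, enzyme-with-substrate wells low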
HNF4A DNA FP – change in binding of human HNF4 alpha to DNA; P41235; HNF4a-FITC DNA binding, fluorescence polarization, 1 h; activity change, % at 10 µM; hit rate 0.3% among 360,000; in the data active means activity change above about 30%, passing the limit was not always enough
Target sequence (P41235 whole entry, looked up): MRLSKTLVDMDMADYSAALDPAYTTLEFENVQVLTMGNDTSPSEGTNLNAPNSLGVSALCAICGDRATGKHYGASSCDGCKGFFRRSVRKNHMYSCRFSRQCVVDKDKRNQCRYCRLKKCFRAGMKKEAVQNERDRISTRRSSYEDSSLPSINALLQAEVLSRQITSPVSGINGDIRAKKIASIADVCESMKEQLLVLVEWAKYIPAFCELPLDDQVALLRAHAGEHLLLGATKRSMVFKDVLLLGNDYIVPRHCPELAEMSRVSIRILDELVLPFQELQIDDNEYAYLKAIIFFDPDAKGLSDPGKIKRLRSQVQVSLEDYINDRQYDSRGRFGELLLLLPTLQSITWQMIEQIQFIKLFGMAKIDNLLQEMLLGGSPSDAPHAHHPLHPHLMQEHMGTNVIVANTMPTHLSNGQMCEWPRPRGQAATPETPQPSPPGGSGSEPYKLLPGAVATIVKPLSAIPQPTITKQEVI
Rtt109 Vps75 – blocks Candida albicans Rtt109/Vps75 acetyltransferase activity; Q5AAJ8; purified Rtt109/Vps75, ThioGlo CoA-SH fluorescence, 4 h; inhibition, % at 34.9 µM; hit rate 0.16% among 330,000; AID 540336;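 active means inhibition of at least 50% in every replicate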
caTPT1 confirm – confirmation of Candida albicans TPT1 inhibitors | shares compounds with TPT1 inhibitor | recombinant caTPT1, fluorescence polarization, RNase T1 coupled | inhibition, % at 5 µM | hit rate 74% among 2,400 | AID 2149;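 active means inhibition above the primary screen limit, the mean inhibition of all tested compounds plus 3 SD, cut at about 25% in these data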
RNase T1 inh – blocks Aspergillus oryzae RNase T1, a TPT1 counter-screen | hit rate 83% among 2,400 | shares compounds with TPT1 inhibitor | inhibition, % at 5 µM | RNase T1 cleavage, fluorescence polarization, 1536-well | AID 2153;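 active means inhibition above the solvent-only control well mean plus 3 SD, limit set per screening run, cut at about 23% in these data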;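 further: plate controls were DMSO wells with enzyme for no effect and wells without RNase T1 for full effect; inhibitors block cleavage so intact labeled substrate keeps polarization high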
Target sequence (P00651 whole entry, looked up): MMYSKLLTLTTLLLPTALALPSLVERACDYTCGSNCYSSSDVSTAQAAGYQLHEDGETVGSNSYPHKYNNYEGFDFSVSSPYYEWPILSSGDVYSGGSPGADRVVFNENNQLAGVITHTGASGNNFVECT
* marks the source's active call; other numbers are inactive results. Most compounds without a hit are left out; they make up all but 1.2% or so of the library.

Screening COc1ccccc1NS(=O)(=O)c1cc([N+](=O)[O-])ccc1N/N=C/c1sc(N2CCOCC2)nc1-c1ccccc1 returned TPT1 inhibitor 97*, CSN inh 53*, HNF4A DNA FP 75*, Rtt109 Vps75 4, caTPT1 confirm 111* and RNase T1 inh 110*.
For Cc1noc(C)c1S(=O)(=O)N(C)C[C@@H]1OCc2cnnn2CCCC(=O)N([C@@H](C)CO)C[C@H]1C the results were CSN inh 1 and HNF4A DNA FP 3.
`Cc1cc(NC(=O)CCC(=O)N(CC(=O)NCC2CCCO2)c2ccc(F)c(Cl)c2)no1` (centres undefined) gave TPT1 inhibitor -1, CSN inh -2, HNF4A DNA FP 2 and Rtt109 Vps75 15.
`CCN(CC)c1ccc(/C=C2/C(=O)c3ccc(C(=O)O)cc3C2=O)cc1` gave TPT1 inhibitor 136*, CSN inh 90, HNF4A DNA FP 82*, Rtt109 Vps75 -5, caTPT1 confirm 121* and RNase T1 inh 114*.
CCOc1ccccc1N1CCN(c2nc(N)c(C#N)c(CC#N)c2C#N)CC1 was read as TPT1 inhibitor 28*, CSN inh 18, HNF4A DNA FP 8, Rtt109 Vps75 4, caTPT1 confirm 30* and RNase T1 inh 42*.
Screening CCOC(=O)C1=C(C)N=c2s/c(=C\c3cccn3C)c(=O)n2C1c1cccc(OC)c1OC (centres undefined) returned TPT1 inhibitor 82*, CSN inh 46*, HNF4A DNA FP 84*, Rtt109 Vps75 -4, caTPT1 confirm 139* and RNase T1 inh 137*.
Screening CCOC(=O)c1cc(S(=O)(=O)N2CCC(C)CC2)cn1C returned TPT1 inhibitor -1, CSN inh -2, HNF4A DNA FP 0 and Rtt109 Vps75 1.
`CCOC(=O)c1c(CSc2ccccc2)n(C)c2cc(Br)c(OC)c(O)c12` gave TPT1 inhibitor 0, CSN inh 1, HNF4A DNA FP 2 and Rtt109 Vps75 6.
For O=C(CCN1CCC(c2cccs2)=N1)c1cccs1 the results were TPT1 inhibitor 28*, CSN inh 3, HNF4A DNA FP 4, caTPT1 confirm 5 and RNase T1 inh 10.
Screening COc1ccc2c(n1)Sc1nc3ccccc3nc1N2 returned TPT1 inhibitor 41*, CSN inh 31, HNF4A DNA FP 32, Rtt109 Vps75 -1, caTPT1 confirm 56* and RNase T1 inh 64*.
S=C(NCCN1CCOCC1)N/N=C/c1c2ccccc2cc2ccccc12 was read as TPT1 inhibitor 38*, CSN inh 2, HNF4A DNA FP 46, Rtt109 Vps75 0, caTPT1 confirm 46* and RNase T1 inh 58*.
For N#Cc1ccc(NC(=O)Nc2ccc(Cl)cc2)cc1 the results were TPT1 inhibitor -1, CSN inh -3, HNF4A DNA FP -3 and Rtt109 Vps75 10.
Screening COc1ccc(Br)cc1S(=O)(=O)N(CC(=O)N1CCOCC1)c1ccccc1 returned TPT1 inhibitor 43*, CSN inh 3, HNF4A DNA FP -2, caTPT1 confirm 6 and RNase T1 inh 10.
Screening CCc1ccccc1N(CC(=O)NC(C)(C)CC)C(=O)CCC(=O)Nc1nccs1 returned TPT1 inhibitor 3, CSN inh -2, HNF4A DNA FP -1 and Rtt109 Vps75 -3.
Cc1ccc(-c2nc(CN3CCCCC3c3cccc(F)c3)c(C)o2)o1 (centres undefined) was read as TPT1 inhibitor 33*, CSN inh 9, HNF4A DNA FP 19, Rtt109 Vps75 -5, caTPT1 confirm 23 and RNase T1 inh 30*.
O=C(CCNC(=O)c1ccc(Cl)cc1)Nc1ccc(S(=O)(=O)N2CCCCC2)cc1 was read as TPT1 inhibitor 2, CSN inh -6, HNF4A DNA FP 2 and Rtt109 Vps75 2.
COC(=O)[C@]12CCCCC=C1N(Cc1ccccc1)C(=O)[C@H](CC(=O)NCCCN1CCCC1=O)C2 was read as CSN inh -1 and HNF4A DNA FP -2.
Screening CCn1c2ccccc2c2cc(NC(=O)c3ccc(=O)oc3)ccc21 returned TPT1 inhibitor 63*, CSN inh 20, HNF4A DNA FP 23, caTPT1 confirm 34* and RNase T1 inh 37*.
For O=C(c1cccc(F)c1)N1CCCc2ccccc21 the results were TPT1 inhibitor 1, CSN inh -5, HNF4A DNA FP 4 and Rtt109 Vps75 0.
COc1ccc(NS(=O)(=O)c2cc([N+](=O)[O-])ccc2NN=Cc2ccccc2OCC(=O)O)cc1 was read as CSN inh 0, HNF4A DNA FP 2 and Rtt109 Vps75 34.
For O=C(Nc1ccc(C(F)(F)F)cc1)C1CCCCN1S(=O)(=O)c1ccccc1 (centres undefined) the results were CSN inh 2, HNF4A DNA FP 0 and Rtt109 Vps75 10.
COc1ccc(NC(=O)CSc2ccc3c4c(cccc24)C(=O)c2ccccc2-3)cc1 was read as TPT1 inhibitor 26*, CSN inh 15, HNF4A DNA FP -21, Rtt109 Vps75 -4, caTPT1 confirm 28* and RNase T1 inh 41*.
COCCNC(=O)C1CCCN(C(=O)c2nc3ccccc3s2)CC1 (centres undefined) was read as CSN inh 0 and HNF4A DNA FP 2.
CC(=Nc1ccc(O)cc1)c1sc2ccccc2c1O was read as TPT1 inhibitor 55*, CSN inh 35, HNF4A DNA FP 19, Rtt109 Vps75 -8, caTPT1 confirm 65* and RNase T1 inh 80*.
Screening Cn1c(/C(C#N)=C/c2ccc(-c3ccc(S(N)(=O)=O)cc3)o2)nc2ccccc21 returned TPT1 inhibitor 118*, CSN inh -71, HNF4A DNA FP -2, Rtt109 Vps75 1, caTPT1 confirm 120* and RNase T1 inh 121*.
`O=C(NCCCN1CCCC1=O)c1ccc(S(=O)(=O)Nc2ccccc2F)cc1` gave TPT1 inhibitor 0, CSN inh -7, HNF4A DNA FP 0 and Rtt109 Vps75 0.
For Cc1ccc(C)c(N2N=C(C(=O)NCCN3C(=O)S/C(=C\c4cccnc4)C3=O)CCC2=O)c1 the results were TPT1 inhibitor 0, CSN inh 4, HNF4A DNA FP -7 and Rtt109 Vps75 -1.
Screening OC(CN1CCOCC1)Cn1cnc2ccccc21 (centres undefined) returned TPT1 inhibitor 3, CSN inh 2, HNF4A DNA FP 3 and Rtt109 Vps75 1.
For CCC(NC(=O)CSc1nnnn1C1CC1)c1ccc(Br)cc1 (centres undefined) the results were CSN inh 3, HNF4A DNA FP 0 and Rtt109 Vps75 2.
`C=CCN1/C(=C2/SC(=S)N(C)C2=O)Sc2ccccc21` gave TPT1 inhibitor 35*, caTPT1 confirm 59* and RNase T1 inh 73*.
